Screening results: PubChem BioAssay, several laboratories
MEKK2 mut-MEK5: MEK5 binding signal on mutant MEKK2 PB1, primary screen, biochemical, multiplex bead flow cytometry, Alexa488-MEK5; Alexa488-MEK5 binding to MEKK2 mutant; percent response, % at 10 µM; 290,000 compounds, 0.35% hits; AID 1530, 2009; in the data active = percent response above about 24%, passing the limit was not always enough
MEKK3 PB1 HTS: modulators of MEKK3-MEK5 PB1 binding, primary screen, biochemical, wildtype MEKK3, multiplex bead flow cytometry, Alexa488-MEK5; AID 1529, 2009; 290,000 compounds, 1.4% hits; bead-based flow cytometry, Alexa488-MEK5 binding to MEKK3; actives lie on both sides; 0 = blocked by unlabeled MEK5, 100 = vehicle; binding response (% of control), % at 10 µM;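 active = binding response more than 3 SD above or below the average of its plate-row segment, actives on both sides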;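 also: Alexa488 bead fluorescence after subtracting the streptavidin-only scavenger bead signal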
Target sequence (Q99759 whole entry, looked up): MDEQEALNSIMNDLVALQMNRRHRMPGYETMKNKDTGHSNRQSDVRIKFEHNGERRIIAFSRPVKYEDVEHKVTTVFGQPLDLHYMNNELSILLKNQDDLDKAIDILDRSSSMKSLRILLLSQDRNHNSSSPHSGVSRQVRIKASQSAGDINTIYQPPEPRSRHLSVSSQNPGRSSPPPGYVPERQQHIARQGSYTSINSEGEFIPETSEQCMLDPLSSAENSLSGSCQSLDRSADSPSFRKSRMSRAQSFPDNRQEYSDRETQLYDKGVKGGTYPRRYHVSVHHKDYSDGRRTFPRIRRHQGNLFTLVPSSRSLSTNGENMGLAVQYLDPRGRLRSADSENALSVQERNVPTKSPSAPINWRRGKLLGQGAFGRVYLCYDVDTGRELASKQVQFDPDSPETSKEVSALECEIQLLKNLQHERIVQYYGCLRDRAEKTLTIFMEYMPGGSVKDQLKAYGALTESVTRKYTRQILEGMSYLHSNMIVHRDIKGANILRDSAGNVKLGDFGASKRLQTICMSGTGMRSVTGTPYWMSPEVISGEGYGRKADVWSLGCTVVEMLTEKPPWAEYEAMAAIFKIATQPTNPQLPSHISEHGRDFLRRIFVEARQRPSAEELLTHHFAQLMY
VIM-2 inh: VIM-2 metallo-beta-lactamase inhibitors, primary screen, biochemical, epi-absorbance readout, Pseudomonas aeruginosa enzyme | inhibition, % at 5.6 µM | AID 1527, 2009 | purified VIM-2, nitrocefin hydrolysis, epi-absorbance fluorescence | 290,000 compounds, 0.89% hits;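 active = inhibition above the mean of all tested compounds plus 3 SD, cutoff set per screening run, cut at about 7.5% in these data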;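 also: red hydrolysis product quenches plate fluorescence so inhibitors raise well fluorescence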
MEKK2 WT-MEK5: modulators of MEK5 binding to wildtype MEKK2, primary screen, biochemical, multiplex bead flow cytometry, Alexa488-MEK5; Mitogen-activated protein kinase kinase kinase 2 (Homo sapiens), Q9Y2U5; AID 1531, 2009; 290,000 compounds, 1.1% hits; binding response (% of control), % at 10 µM; Alexa488-MEK5 binding to MEKK2 WT; actives lie on both sides; in the data active = binding response below about 67% or above about 130%
IMP-1 inhibitor: IMP-1 metallo-beta-lactamase inhibitors, primary screen, biochemical, epi-absorbance readout, Pseudomonas aeruginosa enzyme; 290,000 compounds, 0.45% hits; purified IMP-1, nitrocefin hydrolysis, epi-absorbance fluorescence; AID 1556, 2009; inhibition, % at 5.6 µM; metallo-beta-lactamase IMP-1 (Pseudomonas aeruginosa);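 active = inhibition above the mean plus 3 SD of all compounds in the same screening run, cut at about 4.5% in these data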
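System: Purified recombinant IMP-1 metallo-beta-lactamase enzyme | Measured by: Fluorescence quenching readout, ex 480/em 530 nm | Replication: Singlicate | Incubation: 15 min preincubation plus 25 min reaction at 25 °C | Evaluation: Percent inhibition from optical density relative to buffer-blank wells | Benchmarks: DMSO with and without IMP-1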
MEKK2wt confirm: modulators of MEK5 binding to wildtype MEKK2, confirmation, biochemical, single concentration, multiplex bead flow cytometry | AID 1892, 2009 | shares compounds with MEKK3 PB1 HTS | Alexa488-MEK5 binding to MEKK2 WT; actives lie on both sides | binding response (% of control), % at 10 µM | 5,900 compounds, 2.4% hits; in the data active = binding response below about 16% or above about 210%; inactive = in between
MEKK2mut confirm: mutant MEKK2 PB1-MEK5 binding signal retest – biochemical, single concentration, multiplex bead flow cytometry, confirmation; shares compounds with MEKK3 PB1 HTS; Alexa488-MEK5 binding to MEKK2 mutant; percent response, % at 10 µM; 5,900 compounds, 2% hits; AID 1893, 2009; in the data active = percent response mostly above about 71%, no sharp cut-off; inactive = mostly below about 38%;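 also: higher means compound restores mutant binding toward wildtype level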
MEKK3 confirm: MEKK3 wild-type PB1 binding to MEK5, inhibitors, confirmation, biochemical, bead multiplex flow cytometry, single concentration, wildtype. shares compounds with MEKK3 PB1 HTS. Alexa488-MEK5 binding to MEKK3; hits give low values. binding response (% of control), % at 10 µM. 5,900 compounds, 1.8% hits. AID 1894, 2009;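 active = binding response below 72% of control, or above a set upper limit, though filed actives all read lower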;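 also: lower values mean stronger disruption of MEK5 binding to MEKK3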
A number is an active result; . = inactive; / = no result given; [ ] = dose if it differs, or a comment. Only some compounds are listed: those with a hit (about 3.4% of all), similar ones and a draw of the others.

SMILES | MEKK2 mut-MEK5 | MEKK3 PB1 HTS | VIM-2 inh | MEKK2 WT-MEK5 | IMP-1 inhibitor | MEKK2wt confirm | MEKK2mut confirm | MEKK3 confirm
Cc1ccc(C)c(Nc2c([N+](=O)[O-])ccc3nonc23)c1 | . | . | . | . | . | / | / | /
CSc1ccc(/C=C2\C(=N)N3N=C(CC(=O)N4CCOCC4)SC3=NC2=O)cc1 | . | . | . | . | . | / | / | /
CCn1c(SCC(=O)OC)nnc1-c1c[nH]c2ccccc12 | . | 129 | . | . | . | . | . | .
Cc1ccc2nc(N(CCN(C)C)C(=O)c3ccc4c(c3)OCCO4)sc2c1 | . | . | . | . | . | / | / | /
COc1ccc(CCC2(C)NC(=O)NC2=O)cc1 (configuration not stated) | . | . | . | . | . | / | / | /
Cc1ccc(C(=O)Nc2ccc(N3CCN(S(C)(=O)=O)CC3)cc2)cc1 | . | . | . | . | . | / | / | /
N#CCc1ccc(Oc2ccc([N+](=O)[O-])cn2)cc1 | . | 48[inhibitor] | . | . | . | . | . | .
CC(=O)Nc1ccc(Nc2c3c4c(cccc4n(C)c2=O)C(=O)c2ccccc2-3)cc1 | . | . | . | . | . | / | / | /
CCN1/C(=C/c2ccc3cc(C)ccc3[n+]2C)Sc2ccc3sccc3c21 | / | 0.0[inhibitor] | . | / | 18.2 | 7.0[inhibitor] | . | 31.0
CCOC(=O)c1ccc(-c2ccc(/C=N/NC(=O)CN(c3cccc(C)c3)S(C)(=O)=O)o2)cc1 | . | . | . | . | . | / | / | /
CC(C)CNC(=O)COC(=O)c1cc(Cl)cc(Cl)c1N | . | . | . | . | . | / | / | /
COC(=O)CC1Oc2ccc(C)cc2NC1=O (configuration not stated) | . | 16.0[inhibitor] | . | 19.0[inhibitor] | . | . | . | .
CCOC(=O)C1=C(C)OC2(O)c3ccccc3C(=O)C12O (configuration not stated) | . | . | . | . | . | / | / | /
C=CCNC(=O)c1cc2cccc(OC)c2oc1=O | . | 128 | . | . | . | . | . | .
C1CCC2(CC1)OCC1(CO2)COC2(CCCCC2)OC1 | . | . | . | . | . | / | / | /
CC12CC(c3ccccc3O1)C(C(=O)NCc1ccccc1)C(=O)N2 (configuration not stated) | . | 81[inhibitor] | . | . | . | . | . | .
CC(=O)c1nc2ccccc2n1S(=O)(=O)c1ccc(Cl)cc1 | . | . | . | . | . | / | / | /
O=C(Nc1ccccc1N1CCOCC1)c1cccnc1 | . | 128 | . | . | . | . | . | .
O=c1c(N2CCOCC2)c(N2CCOCC2)c1=O | . | 42[inhibitor] | . | . | . | . | . | .
O=C(C[n+]1cccc2ccccc21)c1ccc(NC(=O)c2ccccc2)cc1 | / | 37[inhibitor] | . | / | . | . | . | .
CCOC(=O)NC(Nc1ccc(C)cn1)(C(F)(F)F)C(F)(F)F | . | . | . | . | . | / | / | /
COc1ccc(CCNC(=O)CSc2ccc(Br)cc2)cc1OC | . | . | . | . | . | / | / | /
NNc1nc(C(F)(F)F)nc2ccccc12 | . | . | . | . | . | / | / | /
C#CCOCCOCCOCCNc1nc(N2CCN(C(=O)[C@H](CCCCN)n3cc([C@@H](N)C(C)CC)nn3)CC2)nc(N2CCN(C(=O)[C@H](Cc3ccc(O)cc3)n3cc([C@@H](N)CC(C)C)nn3)CC2)n1 (some centres not stated) | . | . | . | 158 | . | . | . | .
C#CCOCCOCCOCCNc1nc(N2CCN(C(=O)[C@H](CCCCN)n3cc([C@@H](N)CC(C)C)nn3)CC2)nc(N2CCN(C(=O)[C@H](Cc3cc4ccccc4[nH]3)n3cc([C@@H](N)Cc4ccc(O)cc4)nn3)CC2)n1 | 60 | . | . | 187 | . | 232 | 89 | .
SMILES | MEKK2 mut-MEK5 | MEKK3 PB1 HTS | VIM-2 inh | MEKK2 WT-MEK5 | IMP-1 inhibitor | MEKK2wt confirm | MEKK2mut confirm | MEKK3 confirm
CN(C)CCCN(C(=O)COc1ccccc1)c1nc2cc3c(cc2s1)OCO3 | . | . | . | . | . | / | / | /
COCc1c(C#N)c(NCCc2ccccc2)nc(C)c1[N+](=O)[O-] | . | 128.0 | . | . | . | -1.0[inhibitor] | . | 0.0
CS(=O)(=O)N(CCc1ccccc1)CC(=O)NCc1ccccc1 | . | . | . | . | . | / | / | /
CC(C)C[C@H]1CN=C(Nc2ccccc2)N1CCCC1CCCCC1 | 24 | . | . | . | . | . | . | .
Cc1ccc(Cl)cc1N1CCN(C(=O)Cc2cn(C)c3ccccc23)CC1 | . | 130.0 | . | . | . | . | . | .
Cc1sc2ncnc(N/N=C/c3ccc(O)cc3)c2c1C | . | . | . | . | . | / | / | /
O=C1CC(N(CCc2ccccc2)C(=S)Nc2ccccc2)C(=O)N1c1ccc(Br)cc1 (configuration not stated) | . | . | . | 149.0 | . | . | . | .
Cc1cc2ccccc2n1CCNC(=O)c1ccccc1 | . | 66[inhibitor] | . | . | . | . | . | 59
c1ccc(-c2cnc(CSc3ncnc4sccc34)o2)cc1 | . | . | . | . | . | / | / | /
O=C(CN1CCN(Cc2ccccc2F)C1=O)NCC1CCCO1 (configuration not stated) | . | . | . | . | . | / | / | /
CCNc1ccc2noc3c2c1C(=O)c1ccccc1-3 | . | 32.0[inhibitor] | . | 30.0[inhibitor] | . | . | . | 56.0
CCN(CC)CC(=O)N1N=C(c2cccs2)CC1c1ccco1 (configuration not stated) | . | . | . | . | . | / | / | /
Nc1c(N(CCO)C(=O)COc2ccc(Cl)cc2)c(=O)[nH]c(=O)n1Cc1ccccc1 | . | 131 | . | . | . | . | . | .
Cc1ccc(/C=N/NC(=O)c2cc3c(ccc4ccccc43)o2)cc1[N+](=O)[O-] | / | / | . | / | . | / | / | /
Cc1ccc(OCC(O)Cn2c3ccccc3c3ccccc32)cc1 (configuration not stated) | . | . | . | . | . | / | / | /
CCn1c2ccccc2c2nnc(SCC(=O)Nc3c(C)n(C)n(-c4ccccc4)c3=O)nc21 | . | 2.0[inhibitor] | . | 2.0[inhibitor] | . | . | . | .
Cc1cc2ccccc2n1CCNC(=O)COc1ccccc1 | . | 58[inhibitor] | / | 33[inhibitor] | / | . | . | .
Clc1ccc(-c2csc(N/N=C/c3ccc4c(c3)OCO4)n2)cc1 | . | 136.0 | . | . | . | . | . | .
